We go through 13 molecules from ChEMBL document CHEMBL1157201, “1,5-Disubstituted 1,2,3-triazoles as cis-restricted analogues of combretastatin A-4: Synthesis, molecular modeling and evaluation as cytotoxic agents and inhibitors of tubulin” (Bioorg Med Chem, 2008).

The target of test [1] is Tubulin (Sus scrofa, UniProt P02554+P02550). Put plainly: Inhibition of pig brain tubulin polymerization. The gist of the method:
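Porcine brain tubulin stored at -78 °C. Mixed with Mes buffer (0.1 M Mes, 1 mM EGTA, 0.5 mM MgCl2, pH 6.6) and GTP (stock 5 mM) plus drug in DMSO, in a plate prechilled 30 min at 4 °C. Absorbance at 350 nm followed 60 min at 25 °C against drug-only blanks and untreated controls. IC50 derived graphically as percentage of control assembly.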

The subject of test [2] is K562. Put plainly: Cytotoxicity against human K562 cells after 5 days by MTT assay. The format is functional, cell-based. Particulars: K562, 120 h. The gist of the method:
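K562 chronic myelogenous leukemia cells grown in antibiotic-free RPMI with 2-mercaptoethanol (2 μM), L-glutamine (2 mM) and 10% FCS, seeded at ca 40,000 cells/mL. DMSO-dissolved drug added as a serial dilution series, with a drug-free control. Incubated 37 °C, 5% CO2. MTT (3 mg/mL in PBS) added for 3 h, formazan dissolved in DMSO, OD read at 540 and 690 nm. IC50 derived graphically as percentage of control growth.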

Test [3] in a line: Cytotoxicity against human WM35 cells assessed as [3H]thymidine incorporation after 72 hrs by microplate scintillation counter. It counts as functional, cell-based. The gist of the method: (§1)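 RPMI 1640 with 2 mM L-glutamine, plus 5% FCS (WM35, WM239) or 10% FCS (SKOV, OVCAR, MDA-MB231, SK-BR 3); SK-BR 3 medium also had 12,5 µM insulin. 1 µCi [3H]thymidine label for the final 24 h. Controls got solvent-only medium. Values are medians of three experiments.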
On the technique in general: Uptake of a labelled nucleoside into DNA is a usual measure of proliferation.

Test [4] in a line: Cytotoxicity against human SKOV cells assessed as [3H]thymidine incorporation after 72 hrs by microplate scintillation counter. The format is functional, cell-based. A digest of the protocol: as §1
Test [5] is described as follows: Cytotoxicity against human WM239 cells assessed as [3H]thymidine incorporation after 72 hrs by microplate scintillation counter. The format is functional, cell-based. A digest of the protocol:
as §1

Test [6] concerns SK-BR-3. Put plainly: Cytotoxicity against human SK-BR3 cells assessed as [3H]thymidine incorporation after 72 hrs by microplate scintillation counter. The format is functional, cell-based. The gist of the method: as §1
Test [7] relates to OVCAR. In words: Cytotoxicity against human OVCAR cells assessed as [3H]thymidine incorporation after 72 hrs by microplate scintillation counter. It counts as functional, cell-based. The gist of the method: as §1
Test [8] has as its system MDA-MB-231. Put plainly: Cytotoxicity against human MDA-MB-231 cells assessed as [3H]thymidine incorporation after 72 hrs by microplate scintillation counter. The format is functional, cell-based. A digest of the protocol: as §1

What is called IC50 is the concentration at which inhibition is half-maximal. For `COc1ccc(-c2cnnn2-c2cc(OC)c(OC)c(OC)c2)cc1[N+](=O)[O-]`, the half-inhibitory concentration (IC50) in test [1] was > 20000 nM; in test [2], 460 nM.

`COc1ccc(-c2cnnn2-c2cc(OC)c(OC)c(OC)c2)cc1O`: in test [1], the IC50 amounted to 12600 nM.

Take `COc1ccc(-n2nncc2-c2cc(OC)c(OC)c(OC)c2)cc1`: the midpoint of inhibition in test [2], the IC50, lay at 4000 nM.

`COc1ccc(-n2nncc2-c2cc(OC)c(OC)c(OC)c2)cc1O`: the IC50 amounted to 14000 nM in test [1] and 410 nM in test [2].

Take `COc1ccc(/C=C\c2cc(OC)c(OC)c(OC)c2)cc1O` [COMBRETASTATIN A4]: the IC50 was determined as 2.5 nM in test [3]; 3.3 nM in test [4]; 10 nM in test [2]; 2.8 nM in test [5]; 5.1 nM in test [6]; 3.3 nM in test [7]. Besides, the IC50 in test [8] was determined as 6 nM.

Take `COc1ccc(-c2cn(-c3cc(OC)c(OC)c(OC)c3)nn2)cc1N`: the results for the 50% inhibitory concentration (IC50) in test [1] and in test [2] were > 20000 nM and 1300 nM, respectively.

`COc1ccc(-n2nncc2-c2cc(OC)c(OC)c(OC)c2)cc1Br` yielded an IC50 in test [2] of 3600 nM.

Consider `COc1ccc(-c2cnnn2-c2cc(OC)c(OC)c(OC)c2)cc1`, for which the IC50 turned out to be 7000 nM in test [1] and 27 nM in test [2].

On to `COc1ccc(-n2nncc2-c2cc(OC)c(OC)c(OC)c2)cc1[N+](=O)[O-]`, for which the IC50 in test [2] was > 10000 nM.

For `COc1ccc(-c2cnnn2-c2cc(OC)c(OC)c(OC)c2)cc1Br`, the figures for the IC50 in test [1] and in test [2] were > 20000 nM and 57 nM, respectively.

For the molecule `COc1ccc(-c2cnnn2-c2cc(OC)c(OC)c(OC)c2)cc1N`, the IC50 in test [3] worked out at 3.9 nM; in test [4], 4.9 nM; in test [1], 4800 nM; in test [2], 11 nM; in test [5] it was 5.1 nM; in test [6], 4 nM. The 50% inhibitory concentration (IC50) in test [7] is 4.7 nM; in test [8], > 10 nM.

`COc1ccc(-n2nncc2-c2cc(OC)c(OC)c(OC)c2)cc1N`: the figures for the IC50 in test [1] and in test [2] were > 20000 nM and 570 nM, respectively.

In the case of `COc1ccc(-c2cn(-c3cc(OC)c(OC)c(OC)c3)nn2)cc1[N+](=O)[O-]`, the IC50 in test [2] was > 10000 nM.
